Data on 17 compounds can be found in ChEMBL document CHEMBL1921681, “Difluoromethylbenzoxazole pyrimidine thioether derivatives: a novel class of potent non-nucleoside HIV-1 reverse transcriptase inhibitors” (J Med Chem, 2011).

Data set [1] has as its system Human immunodeficiency virus 1. Put plainly: Antiviral activity against Human immunodeficiency virus 1 3B infected in human MT4 cells stably transformed with HIV1 LTR-EGFP after 3 days by fluorescence microscopic analysis. The class given is functional, organism-based. As to conditions: MT4, 72 h. In outline:
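MT4 cells carrying an HIV LTR-EGFP reporter (150 000 cells/mL) infected with HIV-1 IIIB at MOI 0.01, with or without graded inhibitor concentrations. After 3 days, replication read as EGFP fluorescence and expressed as EC50. Cell line maintained in RPMI 1640 with 10% heat-inactivated FCS, 2 mM L-glutamine, gentamicin, G418, at 37 °C, 5% CO2.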

Data set [2] relates to Human immunodeficiency virus 1. Put plainly: Antiviral activity against Human immunodeficiency virus 1 HXB2 harboring reverse transcriptase K103N and Y181C mutant infected in human MT4 cells stably transformed with HIV1 LTR-EGFP after 3 days by fluorescence microscopic analysis. The class given is functional, organism-based. As to conditions: Human immunodeficiency virus 1, HXB2, MT4, 72 h.

Data set [3] in a line: Selectivity ratio of CC50 for mock-infected human MT4 cells to EC50 for Human immunodeficiency virus 1 3B infected in human MT4 cells. As to conditions: read-out: Ratio CC50/EC50. The data set is classed as ADME, cell-based. In outline:
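Ratio of two values run in parallel. CC50 came from mock-infected CMV-EGFP MT4 cells (150 000 cells/mL, 3 days, EGFP fluorescence). EC50 came from MT4-LTR-EGFP cells (150 000 cells/mL) infected with HIV-1 IIIB at MOI 0.01 with or without inhibitor, with replication read as EGFP fluorescence after 3 days. SI = CC50/EC50.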

Data set [4] in a line: Cytotoxicity against mock infected human MT4 cells after 3 days by EGFP fluorescence microscopic analysis. The data set is classed as cell-based. The procedure, abridged: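 Mock-infected MT4 cells stably carrying a CMV-EGFP reporter, seeded at 150 000 cells/mL and cultured with or without serial compound concentrations. MT4 cells kept in RPMI 1640 with 10% heat-inactivated FCS, 2 mM L-glutamine, 0.1% NaHCO3, gentamicin and G418, at 37 °C under 5% CO2. After 3 days, proliferation was read as EGFP fluorescence, giving CC50.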

Data set [5] has as its system Human immunodeficiency virus 1. Briefly: Selectivity ratio of EC50 for Human immunodeficiency virus 1 HXB2 harboring reverse transcriptase K103N and Y181C mutant infected in human MT4 cells to EC50 for Human immunodeficiency virus 1 3B infected in human MT4 cells. The class given is functional.
Data set [6] in a line: Dissociation constant, pKa of the compound. The data set is classed as physicochemical.
Data set [7] can be described thus: Aqueous solubility of the compound. The following applies: buffer. The class given is physicochemical.
Data set [8] addresses Cytochrome P450 2C9 (Homo sapiens, UniProt P11712). Put plainly: Inhibition of CYP2C9. The class given is ADME.
Data set [9] addresses Cytochrome P450 2D6 (Homo sapiens, UniProt P10635). Briefly: Inhibition of CYP2D6. The class given is ADME.
Data set [10] is described as follows: Apparent permeability of the compound across human Caco2 cells. The class given is ADME, cell-based. The following applies: Caco-2. A general note: Passage across Caco-2 layers is used to estimate intestinal permeability.
The nature of data set [11]: Lipophilicity, log D of the compound. The data set is classed as physicochemical. As to conditions: octanol/water.
Data set [12] in a line: Metabolic stability of the compound in human liver microsomes after 15 mins. The data set is classed as ADME, Microsome. As to conditions: read-out: Stability. For orientation: Microsomes from liver hold many membrane-bound enzymes, among them those of drug oxidation.
In data set [13] the target is Cytochrome P450 3A4 (Homo sapiens, UniProt P08684). Put plainly: Inhibition of CYP3A4. The class given is ADME.
Cytochrome P450 3A4, sequence (P08684 whole entry): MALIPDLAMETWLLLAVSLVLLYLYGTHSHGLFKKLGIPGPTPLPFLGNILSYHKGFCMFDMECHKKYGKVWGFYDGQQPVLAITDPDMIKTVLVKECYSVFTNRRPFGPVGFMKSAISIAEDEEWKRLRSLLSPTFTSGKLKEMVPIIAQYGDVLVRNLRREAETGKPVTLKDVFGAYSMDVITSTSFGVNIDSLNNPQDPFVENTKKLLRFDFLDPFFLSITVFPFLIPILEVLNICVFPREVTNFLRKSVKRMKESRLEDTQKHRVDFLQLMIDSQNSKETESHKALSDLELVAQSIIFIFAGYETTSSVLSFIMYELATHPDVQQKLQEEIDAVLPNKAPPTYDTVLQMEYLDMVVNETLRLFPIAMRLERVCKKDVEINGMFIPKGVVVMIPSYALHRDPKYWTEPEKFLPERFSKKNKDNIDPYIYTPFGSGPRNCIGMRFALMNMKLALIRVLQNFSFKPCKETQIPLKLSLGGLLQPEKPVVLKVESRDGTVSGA

Broadly, the EC50 is the midpoint of the concentration-response curve. The CC50 is the concentration at which the toxic effect on the cells reaches its halfway point. Higher therefore signals better tolerance by the cells. By pKa is commonly meant the pH at which an ionisable group is half protonated. A lower pKa goes with a group that gives up its proton readily. The solubility is how much of the substance goes into solution per volume. A low value points to a poorly soluble substance. The term Papp denotes a coefficient for how fast a substance crosses the barrier. A word on the logD: it is the decadic logarithm of the distribution of all forms, ionised or not, between an organic phase and buffer at a given pH. High values mean higher lipophilicity, low ones lower lipophilicity.

In brackets after ≈: the same amount, converted by molar mass. Bounds are passed on as bounds.

Cytochrome P450 2D6, sequence (P10635 whole entry): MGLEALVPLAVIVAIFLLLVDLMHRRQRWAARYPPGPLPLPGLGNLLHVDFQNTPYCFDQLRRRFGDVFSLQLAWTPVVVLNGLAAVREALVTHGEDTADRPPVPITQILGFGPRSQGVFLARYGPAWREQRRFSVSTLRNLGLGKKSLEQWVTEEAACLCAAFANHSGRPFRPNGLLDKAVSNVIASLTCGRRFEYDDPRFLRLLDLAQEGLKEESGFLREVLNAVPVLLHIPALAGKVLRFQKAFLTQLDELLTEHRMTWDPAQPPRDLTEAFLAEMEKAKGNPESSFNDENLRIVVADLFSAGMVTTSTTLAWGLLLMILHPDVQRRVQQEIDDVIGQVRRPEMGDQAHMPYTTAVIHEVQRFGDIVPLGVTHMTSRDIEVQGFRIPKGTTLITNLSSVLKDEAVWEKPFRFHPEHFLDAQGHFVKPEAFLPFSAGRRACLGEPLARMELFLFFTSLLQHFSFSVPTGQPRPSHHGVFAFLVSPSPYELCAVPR
Cytochrome P450 2C9, sequence (P11712 whole entry): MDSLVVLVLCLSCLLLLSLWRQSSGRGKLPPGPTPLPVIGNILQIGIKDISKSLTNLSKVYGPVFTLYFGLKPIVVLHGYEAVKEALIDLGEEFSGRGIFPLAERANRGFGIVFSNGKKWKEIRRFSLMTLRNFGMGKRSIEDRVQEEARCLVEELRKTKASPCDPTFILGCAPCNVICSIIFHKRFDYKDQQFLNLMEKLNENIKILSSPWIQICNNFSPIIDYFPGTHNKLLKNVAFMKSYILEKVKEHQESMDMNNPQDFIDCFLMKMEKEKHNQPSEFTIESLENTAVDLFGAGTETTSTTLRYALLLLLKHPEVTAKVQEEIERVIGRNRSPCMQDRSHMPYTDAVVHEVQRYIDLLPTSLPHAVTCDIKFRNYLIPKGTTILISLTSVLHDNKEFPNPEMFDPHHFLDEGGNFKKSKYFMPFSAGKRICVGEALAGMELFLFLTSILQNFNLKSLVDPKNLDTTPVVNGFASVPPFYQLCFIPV

The compound `FC(F)(Sc1ncccn1)c1nc2ccccc2o1` showed an EC50 in data set [1] of 3.14 µM.

Regarding `Cc1ccnc(SC(F)(F)c2nc3c(C)cccc3o2)n1`, the EC50 is 0.17 µM in data set [1] and more than 98.4 µM in [2]. Moreover, the selectivity ratio in data set [3] was more than 570. Further, the CC50 at 72 h in data set [4] was more than 98.4 µM.

On to `CC(C)c1ccnc(SC(F)(F)c2nc3ccccc3o2)n1`, for which the half-maximal effective concentration (EC50) is 0.13 µM in data set [1] and more than 98.4 µM in [2]. In addition, the selectivity ratio in data set [3] is more than 774. For the same compound, the CC50 at 72 h in data set [4] was more than 98.4 µM.

`CCc1ccnc(SC(F)(F)c2nc3ccccc3o2)n1`: the figures for the EC50 in data set [1] and in data set [2] were 0.0064 µM and 57 µM, respectively. Further, the selectivity ratio in data set [3] was more than 15000. The same compound returned a CC50 at 72 h in data set [4] of more than 98 µM.

For `COCc1ccnc(SC(F)(F)c2nc3ccccc3o2)n1`, the EC50 in data set [1] was 0.66 µM; in data set [2] it was more than 98.4 µM. Besides, the selectivity ratio in data set [3] was more than 142. The same compound displayed a CC50 at 72 h in [4] of more than 98.4 µM.

On to `Cc1ccnc(SC(F)(F)c2nc3c(Cl)cccc3o2)n1`, for which the EC50 in data set [1] came out at 0.098 µM; in data set [2] it was 79 µM. In addition, the selectivity ratio in [3] was more than 1000. Besides, the “Ratio EC50” value in data set [5] stood at 30. Further, the CC50 at 72 h in data set [4] is more than 98.4 µM.

As for `Cc1ccnc(SC(F)(F)c2nc3ccccc3o2)n1`, in data set [6], the pKa stood at 3.6. In addition, the values for the EC50 in [1] and in data set [2] were 0.11 µM and 67 µM, respectively. Further, in data set [3], the selectivity ratio is more than 800. The same compound registered a solubility in data set [7] of 200 µM (≈ 58.7 µg/mL). In addition, the “inhibition (INH)” value in data set [8], in data set [9] and in data set [13] was less than 30% each time. Further, the Papp in [10] came out at 34.6 ×10⁻⁶ cm/s. The compound also came in with a pH-dependent lipophilicity (logD) in data set [11] of 3.9. Further, in data set [12], the remaining at 0.25 h came out at 90%. In addition, the CC50 at 72 h in [4] was more than 100 µM.

Consider `c1cnc(SCc2nc3ccccc3o2)nc1`, for which a half-maximal effect in data set [1] (EC50) was put at 35.3 µM.

For the compound `Cc1ccnc(S(=O)(=O)C(F)(F)c2nc3ccccc3o2)n1`, the 50% effective concentration (EC50) is 7.9 µM in [1] and more than 61 µM in data set [2]. The selectivity ratio in [3] was 8. Also, the half-maximal cytotoxic concentration (CC50) at 72 h in [4] stood at 61 µM.

In the case of `FC(F)(Sc1nccc(C2CC2)n1)c1nc2ccccc2o1`, the concentration for a half-maximal effect (EC50) in data set [1] stood at 0.16 µM; in [2] it was 67.9 µM. The selectivity ratio in data set [3] was found to be 484. This compound yielded a half-maximal cytotoxic concentration (CC50) at 72 h in data set [4] of 77.5 µM.

As to `Cc1ccnc(SC(F)(F)c2nc3cccc(C)c3o2)n1`, the EC50 in data set [1] came to 0.2 µM; in [2], 55.4 µM. Moreover, the selectivity ratio in data set [3] was more than 490. In data set [4], the CC50 at 72 h is more than 98.4 µM.

In the case of `Nc1ccnc(SC(F)(F)c2nc3ccccc3o2)n1`, the half-maximal effective concentration (EC50) in data set [1] is 0.26 µM; in data set [2] it was more than 33 µM. The selectivity ratio in data set [3] stood at 129. The midpoint of cytotoxicity in [4], the CC50 at 72 h, lay at 33.5 µM.

In turn, `Cc1cc(C)nc(SC(F)(F)c2nc3ccccc3o2)n1` returned a pKa in [6] of 1.3. For the same compound, the values for the EC50 in data set [1] and in data set [2] were 0.95 µM and 77.2 µM, respectively. The selectivity ratio in data set [3] was more than 100. Also, the 50% cytotoxic concentration (CC50) at 72 h in data set [4] is more than 98.4 µM.

Take `Cc1cccc2oc(C(F)(F)Sc3nccc(N)n3)nc12`: the EC50 is 0.83 µM in data set [1] and more than 20 µM in data set [2]. Also, the selectivity ratio in data set [3] was 24. The compound also gave a CC50 at 72 h in [4] of 20 µM.

Consider `Cc1ccnc(SC(F)(F)c2nc3cccc(Cl)c3o2)n1`, for which the EC50 worked out at 0.14 µM in [1] and 60 µM in [2]. In [3], the selectivity ratio was more than 700. In data set [5], the “Ratio EC50” value was 30. The compound also registered a CC50 at 72 h in data set [4] of more than 98.4 µM.

Take `Nc1ccnc(SC(F)(F)c2nc3c(Cl)cccc3o2)n1`: the EC50 in data set [1] and in [2] was more than 28 µM each time. In addition, the selectivity ratio in data set [3] was less than 1. Moreover, the “Ratio EC50” value in data set [5] was found to be 30. This compound also returned a cytotoxic concentration (CC50) at 72 h in data set [4] of 28.8 µM.

With `CC(=O)Nc1ccnc(SC(F)(F)c2nc3ccccc3o2)n1`, the concentration for a half-maximal effect (EC50) in data set [1] was 43.3 µM; in data set [2], more than 98.4 µM. Besides, the selectivity ratio in data set [3] was more than 2.3. The compound further displayed a CC50 at 72 h in [4] of more than 98.4 µM.
